Measured values reported in ChEMBL document CHEMBL1125276 (J Med Chem, 1991).

What was measured:
L1210 = experiment: Tested for the inhibition of L1210 cell proliferation.; format: functional, cell-based; conditions: Mus musculus
In short: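 L1210 cells were grown in RPMI 1640 with 10% FCS, 2 mM L-glutamine and 10 mM HEPES (pH 7.4). Exponential-phase cells (10^5 cells/mL) were exposed for 24 h to 5 drug concentrations in triplicate, then pulsed 3 h with 0.5 µCi/mL [3H]thymidine. Cells were harvested onto filters and counted. IC50 is 50% inhibition of incorporation versus untreated cells, given as the mean of 2–5 independent experiments.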

P388 [1] = experiment: Long-term survivors (LTS) for 60 days at optimal dose of 1.00 mg/kg for antitumor activity against P388 leukemia cells in 12 mice.; format: functional, Mus musculus
P388 [2] = experiment: Compound was tested for T/C range at optimal dose of 1.00 mg/kg for antitumor activity against P388 leukemia cells in mice; value ranges from 234-302; format: functional, Mus musculus
Tubulin = experiment: The compound tested for the inhibition of tubulin polymerization.; format: functional
In short: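 Tubulin was partially purified from dog brain by polymerization/depolymerization cycles and used at 0.5 mg/mL. Compounds were added in DMSO (10 µL per 500 µL reaction) at 10^-6 to 10^-9 M, with DMSO-only controls. Polymerization was followed by turbidity at 350 nm. Rates from two separate experiments were plotted against concentration, and IC50 was read graphically.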

P388 [3] = experiment: Compound was tested for T/C range at optimal dose of 0.15 mg/kg for antitumor activity against P388 leukemia cells in mice; value ranges from 168-600; format: functional, Mus musculus
P388 [4] = experiment: Long-term survivors (LTS) for 60 days at optimal dose of 0.15 mg/kg for antitumor activity against P388 leukemia cells in 25 mice.; format: functional, Mus musculus
P388 [5] = experiment: Long-term survivors (LTS) for 60 days at optimal dose of 1.00 mg/kg for antitumor activity against P388 leukemia cells in 6 mice.; format: functional, Mus musculus
P388 [6] = experiment: Compound was tested for T/C range at optimal dose of 1.00 mg/kg for antitumor activity against P388 leukemia cells in mice.; format: functional, Mus musculus
P388 [7] = experiment: Compound was tested for T/C range at optimal dose of 3.0 mg/kg for antitumor activity against P388 leukemia cells in mice.; format: functional, Mus musculus
P388 [8] = experiment: Long-term survivors (LTS) for 60 days at optimal dose of 3.0 mg/kg for antitumor activity against P388 leukemia cells in 6 mice.; format: functional, Mus musculus
P388 [9] = experiment: Long-term survivors (LTS) for 60 days at optimal dose of 1.00 mg/kg for antitumor activity against P388 leukemia cells in 5 mice.; format: functional, Mus musculus
P388 [10] = experiment: Compound was tested for T/C range at optimal dose of 20.0 mg/kg for antitumor activity against P388 leukemia cells in mice.; format: functional, Mus musculus
P388 [11] = experiment: Long-term survivors (LTS) for 60 days at optimal dose of 20.0 mg/kg for antitumor activity against P388 leukemia cells in 5 mice; format: functional, Mus musculus
P388 [12] = experiment: Compound was tested for T/C range at optimal dose of 40.0 mg/kg for antitumor activity against P388 leukemia cells in mice.; format: functional, Mus musculus
P388 [13] = experiment: Long-term survivors (LTS) for 60 days at optimal dose of 40.0 mg/kg for antitumor activity against P388 leukemia cells in 6 mice.; format: functional, Mus musculus

For `C=CCC(NC(=O)[C@@]1(O)[C@H](O)[C@]2(CC)C=CCN3CC[C@@]4(c5cc([C@@]6(C(=O)OC)C[C@@H]7CN(CCc8c6[nH]c6ccccc86)C[C@](O)(CC)C7)c(OC)cc5N(C)[C@@H]14)[C@@H]32)P(=O)(OCC)OCC` (some centres undefined), the IC50 (L1210) was 3.7 nM, the LTS (P388 [1]) was 2 and the T/C (P388 [2]) was 234%. For the same compound, the IC50 (Tubulin) was 300 nM.
In the case of `CCOP(=O)(OCC)[C@@H](NC(=O)[C@@]1(O)[C@H](O)[C@]2(CC)C=CCN3CC[C@@]4(c5cc([C@@]6(C(=O)OC)C[C@@H]7CN(CCc8c6[nH]c6ccccc86)C[C@](O)(CC)C7)c(OC)cc5N(C)[C@@H]14)[C@@H]32)C(C)C`, the IC50 (L1210) is reported as 0.43 nM, the T/C (P388 [3]) is reported as 168% and the LTS (P388 [4]) is reported as 8. For the same compound, the IC50 (Tubulin) was 400 nM.
In the case of `CCOP(=O)(OCC)[C@@H](C)NC(=O)[C@@]1(O)[C@H](O)[C@]2(CC)C=CCN3CC[C@@]4(c5cc([C@@]6(C(=O)OC)C[C@@H]7CN(CCc8c6[nH]c6ccccc86)C[C@](O)(CC)C7)c(OC)cc5N(C)[C@@H]14)[C@@H]32`, the IC50 (L1210) is reported as 37 nM, the LTS (P388 [5]) is reported as 0 and the T/C (P388 [6]) is reported as 145%. It also gave an IC50 (Tubulin) of 80 nM.
In the case of `CCOP(=O)(OCC)[C@H](NC(=O)[C@@]1(O)[C@H](O)[C@]2(CC)C=CCN3CC[C@@]4(c5cc([C@@]6(C(=O)OC)C[C@@H]7CN(CCc8c6[nH]c6ccccc86)C[C@](O)(CC)C7)c(OC)cc5N(C)[C@@H]14)[C@@H]32)C(C)C`, the IC50 (L1210) is reported as 10.9 nM, the T/C (P388 [7]) is reported as 135% and the LTS (P388 [8]) is reported as 0. It also gave an IC50 (Tubulin) of 800 nM.
Compound `C=CC[C@H](NC(=O)[C@@]1(O)[C@H](O)[C@]2(CC)C=CCN3CC[C@@]4(c5cc([C@@]6(C(=O)OC)C[C@@H]7CN(CCc8c6[nH]c6ccccc86)C[C@](O)(CC)C7)c(OC)cc5N(C)[C@@H]14)[C@@H]32)P(=O)(OCC)OCC` has an IC50 (L1210) of 1.29 nM, an LTS (P388 [9]) of 0 and a T/C (P388 [6]) of 294%.
In the case of `CCOP(=O)(OCC)[C@@H](Cc1ccccc1)NC(=O)[C@@]1(O)[C@H](O)[C@]2(CC)C=CCN3CC[C@@]4(c5cc([C@@]6(C(=O)OC)C[C@@H]7CN(CCc8c6[nH]c6ccccc86)C[C@](O)(CC)C7)c(OC)cc5N(C)[C@@H]14)[C@@H]32`, the IC50 (L1210) is reported as 14.3 nM, the T/C (P388 [10]) is reported as 261% and the LTS (P388 [11]) is reported as 1.
`CCOP(=O)(OCC)[C@H](Cc1c[nH]c2ccccc12)NC(=O)[C@@]1(O)[C@H](O)[C@]2(CC)C=CCN3CC[C@@]4(c5cc([C@@]6(C(=O)OC)C[C@@H]7CN(CCc8c6[nH]c6ccccc86)C[C@](O)(CC)C7)c(OC)cc5N(C)[C@@H]14)[C@@H]32` showed an IC50 (L1210) of 64.7 nM, a T/C (P388 [12]) of 188% and an LTS (P388 [13]) of 0. The IC50 (Tubulin) was 100 nM.
`CCOP(=O)(CNC(=O)[C@@]1(O)[C@H](O)[C@]2(CC)C=CCN3CC[C@@]4(c5cc([C@@]6(C(=O)OC)C[C@@H]7CN(CCc8c6[nH]c6ccccc86)C[C@](O)(CC)C7)c(OC)cc5N(C)[C@@H]14)[C@@H]32)OCC` gave an IC50 (L1210) of 17.8 nM, a T/C (P388 [7]) of 230% and an LTS (P388 [8]) of 1. For the same compound, the IC50 (Tubulin) was 300 nM.
In the case of `CCOP(=O)(OCC)[C@@H](Cc1c[nH]c2ccccc12)NC(=O)[C@@]1(O)[C@H](O)[C@]2(CC)C=CCN3CC[C@@]4(c5cc([C@@]6(C(=O)OC)C[C@@H]7CN(CCc8c6[nH]c6ccccc86)C[C@](O)(CC)C7)c(OC)cc5N(C)[C@@H]14)[C@@H]32`, the IC50 (L1210) is reported as 36.7 nM, the T/C (P388 [12]) is reported as 197% and the LTS (P388 [13]) is reported as 0. It also gave an IC50 (Tubulin) of 100 nM.
